This is a sample that favours compounds with a hit; in the whole collection about 3.5% have one here.
MrgX1 PAM: allosterically activates human MrgX1 receptor signaling. Q96LB2. MrgX1-HEK293, Fluo-4 calcium flux, FDSS; active compounds read high. B-score at 10 µM. hit rate 0.63% among 310,000;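 active = plate-corrected calcium response at least 3 library SD above typical, normal starting fluorescence, not activating the receptor alone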;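 also: compound read alongside a low EC10 to EC30 dose of BAM8-22 agonist; peak minus trough fluorescence over baseline measured at the second addition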
Target sequence (Q96LB2 whole entry, looked up): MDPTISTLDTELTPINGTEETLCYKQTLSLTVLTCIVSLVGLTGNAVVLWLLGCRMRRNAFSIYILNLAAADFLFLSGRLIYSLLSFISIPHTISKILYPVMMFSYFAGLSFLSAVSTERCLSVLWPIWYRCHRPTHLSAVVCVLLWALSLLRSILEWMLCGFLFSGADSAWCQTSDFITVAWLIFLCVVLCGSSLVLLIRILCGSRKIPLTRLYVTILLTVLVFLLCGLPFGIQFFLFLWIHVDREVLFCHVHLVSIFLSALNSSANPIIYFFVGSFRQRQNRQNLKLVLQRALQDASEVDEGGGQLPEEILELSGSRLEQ
RGS4 act: RGS4 potentiation or activation | HEK293 M3R/inducible RGS4, carbachol calcium flux Fluo4; active compounds read low | AID 463111 | hit rate 0.92% among 310,000 | B-score at 10 µM;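 active = B-score of the integrated calcium signal more than 4 SD below the library mean, with starting fluorescence not abnormally high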;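 also: negative B-score means reduced calcium response which marks RGS4 activation or potentiation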
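Test system: HEK293 cells with stable M3R and inducible RGS4; also added: carbachol at ECmax as muscarinic agonist stimulus; schedule: dye loading 30 min 37 °C, buffer rest 30 min RT; technique: kinetic calcium fluorescence imaging with Fluo4-AM dye, 2 µM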
MrgX1 antagonist: blocks BAM8-22 activation of human MrgX1 receptor; Q96LB2; MRGX1-HEK293 calcium flux, Fluo-4, BAM8-22 antagonism; active compounds read low; B-score at 10 µM; hit rate 1.3% among 310,000; AID 588676;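 active = calcium-response B-score plate-corrected more than 3 library SD below zero, starting fluorescence within 5 deviations, no agonist response on first addition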;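 also: peak minus trough fluorescence over baseline after final BAM8-22 challenge near maximal dose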
MrgX1 agonist: human MrgX1 receptor agonism, primary screen. Q96LB2. MrgX1-HEK293 cells, Fluo-4 calcium fluorescence, agonist mode; active compounds read high. B-score at 10 µM. hit rate 0.44% among 310,000. AID 588627;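 active = calcium response B-score plate-corrected fluorescence ratio at least 3 library SD, with starting fluorescence B-score inside 5 SD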
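Material: MrgX1-expressing HEK293 cells / Dosing: compound as first of three additions / Incubation: overnight seeding, then 1 h dark dye loading / Signal: Fluo-4 NW calcium fluorescence / Evaluation: B-scored fluorescence response ratio / Benchmarks: positive and negative control wells on each plate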
RGS4 block: human RGS4 inhibition; B-score at 10 µM; P49798; hit rate 0.45% among 310,000; HEK293 M3R/RGS4 inducible, Fluo-4 calcium flux; active compounds read high; triggered by carbachol at its EC20;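 active = B-score, a plate-corrected calcium signal, over three deviations above library mean, with baseline fluorescence within five deviations of library mean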;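 also: RGS4 expression induced by doxycycline in cells with stable M3 receptor; B-score is computed from the integrated fluorescence ratio over baseline after carbachol; higher B-score means a larger calcium signal and so more RGS4 inhibition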
Target sequence (P49798 whole entry, looked up): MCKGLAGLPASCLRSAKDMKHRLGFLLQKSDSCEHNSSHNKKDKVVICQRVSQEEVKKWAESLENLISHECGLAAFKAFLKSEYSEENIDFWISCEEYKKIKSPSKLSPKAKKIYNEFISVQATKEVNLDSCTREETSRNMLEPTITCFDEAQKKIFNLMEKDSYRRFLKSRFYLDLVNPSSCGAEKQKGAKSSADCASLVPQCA
RGS4 inh valid: validation of RGS4 inhibitors; shares compounds with RGS4 block; HEK293 M3R/RGS4, carbachol calcium Fluo-4 fluorescence; carbachol added at its EC20; 0 = buffer wells, 100 = carbachol control; calcium response, % at 10 µM; hit rate 65% among 1,700; AID 492999;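 active = duplicate-averaged calcium response above the buffer-only control mean plus 5 SD of those controls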;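 also: integrated fluorescence ratio F max minus min over baseline F0; higher response in RGS4-induced cells means RGS4 inhibition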
RGS4 uninduced: non-induced cell nonspecific activity of RGS4 inhibitors; AID 493000; HEK293 M3R non-induced, carbachol calcium Fluo-4; submaximal (EC20) carbachol stimulus; buffer wells 0%, carbachol control wells 100%; hit rate 20% among 1,900; activity (percent), % at 10 µM; shares compounds with RGS4 block; call rule not given here;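 also: RGS4 induction absent so cells express M3R without RGS4; higher means more calcium signal and flags a non-specific hit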
M3R basal Ca ctr: signal in non-induced cells without carbachol, RGS4 inhibitor counter-screen; hit rate 22% among 1,900; AID 493001; shares compounds with RGS4 block; HEK293 M3R/RGS4 non-induced, Fluo-4 calcium, no carbachol; normalised: buffer wells 0%, carbachol wells 100%; calcium response (agonist-mode artifact), % at 10 µM;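 active = duplicate-averaged calcium rise in uninduced cells above buffer wells' mean plus 5 SD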
Numbers stand for hits.

O=C(CCS(=O)(=O)Cc1ccccc1F)NCCc1ccc(Cl)cc1 was read as MrgX1 PAM inactive, RGS4 act inactive, MrgX1 antagonist inactive, MrgX1 agonist inactive and RGS4 block inactive.
Screening CSCCC(NS(=O)(=O)c1ccc(C)cc1)C(=O)NC1CCCCC1 (stereo not drawn) returned MrgX1 PAM inactive, RGS4 act inactive, MrgX1 antagonist inactive, MrgX1 agonist inactive, RGS4 block inactive, RGS4 inh valid inactive, RGS4 uninduced inactive and M3R basal Ca ctr inactive.
Screening CCOC(=O)C1CCN(S(=O)(=O)c2cc(C(=O)N3CCCCC3)ccc2OC)CC1 returned MrgX1 PAM inactive, RGS4 act inactive, MrgX1 antagonist inactive, MrgX1 agonist inactive and RGS4 block inactive.
`Cc1ccc(N2NC(=O)/C(=C\c3cc4c(cc3[N+](=O)[O-])OCO4)C2=O)cc1C` gave MrgX1 PAM inactive, RGS4 act inactive, MrgX1 antagonist inactive, MrgX1 agonist inactive, RGS4 block 26, RGS4 inh valid 69%, RGS4 uninduced inactive and M3R basal Ca ctr 34%.
For COc1ccc(CCN(Cc2cccs2)S(=O)(=O)c2ccc(C(=O)O)cc2)cc1OC the results were MrgX1 PAM inactive, RGS4 act inactive, MrgX1 antagonist inactive, MrgX1 agonist inactive and RGS4 block inactive.
Screening Cc1cc(C)n(CC(O)Cn2c3ccc(Br)cc3c3cc(Br)ccc32)c(=O)n1 (stereo not drawn) returned MrgX1 PAM inactive, RGS4 act inactive, MrgX1 antagonist inactive, MrgX1 agonist inactive, RGS4 block 7.8, RGS4 inh valid 27%, RGS4 uninduced inactive and M3R basal Ca ctr inactive.
Screening CCOC(=O)CC(=O)CSc1nc(CC)c(C)cc1C#N returned MrgX1 PAM inactive, RGS4 act inactive, MrgX1 antagonist inactive, MrgX1 agonist inactive and RGS4 block inactive.
Screening Cn1c(=O)c2sccc2n2c(CCCC(=O)Nc3ccc(F)cc3F)nnc12 returned MrgX1 PAM inactive, RGS4 act inactive, MrgX1 antagonist inactive, MrgX1 agonist inactive and RGS4 block inactive.
`COc1cc(CO)ccc1OCc1nnnn1-c1ccc(C)cc1` gave MrgX1 PAM inactive, RGS4 act inactive, MrgX1 antagonist inactive, MrgX1 agonist inactive and RGS4 block inactive.
For O=C(N/N=C/C=C/c1ccco1)C(O)c1ccccc1 (stereo not drawn) the results were MrgX1 PAM inactive, RGS4 act inactive, MrgX1 antagonist inactive, MrgX1 agonist inactive and RGS4 block inactive.
`Cn1c2ccccc2c2nnc(N/N=C/c3ccc(O)cc3)nc21` gave MrgX1 PAM inactive, RGS4 act inactive, MrgX1 antagonist inactive, MrgX1 agonist inactive and RGS4 block inactive.
CC(C)NC(C(=O)Nc1cc(Cl)cc(Cl)c1)c1ccccc1 (stereo not drawn) was read as MrgX1 PAM inactive, RGS4 act inactive, MrgX1 antagonist inactive, MrgX1 agonist inactive and RGS4 block inactive.
O=C(O)c1ccccc1N/N=C/C1=C(N2CCOCC2)C(=C\c2ccccc2)/CC1 was read as MrgX1 PAM inactive, RGS4 act inactive, MrgX1 antagonist inactive, MrgX1 agonist 39, RGS4 block 8.2, RGS4 inh valid 30%, RGS4 uninduced inactive and M3R basal Ca ctr 140%.
`CC(=O)C1=C(C)OC(N)=C(C#N)C1c1cc2cccc(C)c2nc1Cl` (stereo not drawn) gave MrgX1 PAM inactive, RGS4 act inactive, MrgX1 antagonist inactive, MrgX1 agonist inactive, RGS4 block 6.84, RGS4 inh valid 21.5%, RGS4 uninduced 33.5% and M3R basal Ca ctr inactive.
Screening O=C(NCc1ccco1)C1CCCN(S(=O)(=O)c2ccc(Br)cc2)C1 (stereo not drawn) returned MrgX1 PAM inactive, RGS4 act inactive, MrgX1 antagonist inactive, MrgX1 agonist inactive and RGS4 block inactive.
For N#C/C(=C\c1ccccc1OCc1ccc(C(=O)O)cc1)C(=O)Nc1ccc(O)cc1 the results were MrgX1 PAM inactive, RGS4 act inactive, MrgX1 antagonist inactive, MrgX1 agonist inactive, RGS4 block 6.9, RGS4 inh valid 14%, RGS4 uninduced inactive and M3R basal Ca ctr inactive.
CC(C)=CCC12Oc3cc(O)ccc3C1(O)Oc1cc(O)c([C@H]3C=C(C)CC(c4ccc(O)cc4O)[C@H]3C(=O)c3ccc(O)cc3O)c(O)c1C2=O (stereo partly drawn) was read as MrgX1 PAM inactive, RGS4 act inactive, MrgX1 antagonist inactive, MrgX1 agonist inactive, RGS4 block 15, RGS4 inh valid 24%, RGS4 uninduced inactive and M3R basal Ca ctr inactive.
For CCCCOc1ccc(C(=O)NNC(=S)NC(=O)CC)cc1 the results were MrgX1 PAM inactive, RGS4 act inactive, MrgX1 antagonist inactive, MrgX1 agonist inactive and RGS4 block inactive.
C=CCNC(=O)c1c(Br)cnn1-c1ccc(C)cc1 was read as MrgX1 PAM inactive, RGS4 act inactive, MrgX1 antagonist inactive, MrgX1 agonist inactive and RGS4 block inactive.
CC(=O)c1ccc(C(=O)N2CCCC(CO)(Cc3ccccc3C)C2)s1 (stereo not drawn) was read as RGS4 act inactive and RGS4 block inactive.
Screening COc1ccc(-c2csc(Nc3cc(C)ccn3)n2)cc1OC returned MrgX1 PAM inactive, RGS4 act inactive, MrgX1 antagonist inactive, MrgX1 agonist inactive, RGS4 block inactive, RGS4 inh valid inactive, RGS4 uninduced inactive and M3R basal Ca ctr inactive.
For CCCn1nnnc1SCC(=O)NCc1ccccc1 the results were MrgX1 PAM inactive, RGS4 act inactive, MrgX1 antagonist inactive, MrgX1 agonist inactive and RGS4 block inactive.
O=C(NC1CCN(C(=O)Nc2ccc(F)cc2)CC1)c1ccc(F)cc1 was read as MrgX1 PAM inactive, RGS4 act inactive, MrgX1 antagonist inactive, MrgX1 agonist inactive and RGS4 block inactive.
For COc1cc(/C=C2/C(=O)NN(c3ccc(Cl)c(Cl)c3)C2=O)cc([N+](=O)[O-])c1O the results were MrgX1 PAM inactive, RGS4 act inactive, MrgX1 antagonist inactive, MrgX1 agonist inactive and RGS4 block inactive.
Screening Nc1c2c(nc3ccc(Br)cc13)N(c1ccccc1)CC2 returned MrgX1 PAM inactive, MrgX1 antagonist inactive and MrgX1 agonist inactive.
